According to the EternaBench riboswitch data:

Test system: MS2 coat protein
Test: apparent Kd, MS2 coat protein; higher = weaker binding; RNA-MaP array; FMN 200 µM where present
Method in brief: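 Stalled E. coli RNA polymerase transcribed each design on Illumina sequencing-chip clusters. The clusters were titrated with SNAP-549-labelled MS2 coat protein, starting at 0.7 or 1.5 nM and doubling up to 3 µM, first without ligand and then with constant ligand, in 100 mM Tris-HCl pH 7.5, 80 mM KCl, 4 mM MgCl2, BSA, DTT, yeast tRNA and Tween-20. Green signal was normalised to red-channel RNA signal and to the control-cluster median Fmax. The apparent Kd is the median of filtered binding-curve fits made for each cluster.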

[1] = designed as: OFF switch for flavin mononucleotide, no ligand
[2] = ligand present: flavin mononucleotide, designed as: OFF switch for flavin mononucleotide
[3] = designed as: ON switch for flavin mononucleotide, no ligand
[4] = ligand present: flavin mononucleotide, designed as: ON switch for flavin mononucleotide

Sequence | apparent Kd [1] | apparent Kd [2] | apparent Kd [3] | apparent Kd [4]
UGAUAACAUGUAGGAUAUCCAGCAUUGACCAUCGGAGAAGGACAUGAGGAUCACCCAUGUACCGAUACAAUGGGAUAAUGGAAU | 15.5 nM | 17.2 nM |  | 
GUAGCAUACCGAGGAUAUCUAACGACAAAGUCGACAUGAGGAUCACCCAUGUGGCGAAAGCCUUGGGAGAAGGCGGAAUGCUAC |  |  | 16.2 nM | 12.6 nM
CGGGCGCGAGGAUAUACAUGAGGAUCACCCAUGUAGUGGGUUUGUUUCGGGCUUGCGUGUAGAAGGUGUGUUUG | 217 nM | 172 nM |  | 
GUAAGAAAUACAGGAUAUGUUAGUUUUAAGUGUAUUGGUUAUUACUUAAUUACAGAAGGGUAUUACAUGAGGAUCACCCAUGUA |  |  | 14.8 nM | 9.06 nM
ACAUGAGGAUCACCCAUGUGGAGUGAAGAAGGUGGAUACUUAUGACUCUCCCAUGUACAUAGGACUGAGGAUAUUCUAAUAAUU |  |  | 31.2 nM | 27.2 nM
UUAUGUGUUGUAGGAUAUCAUUAGAUUUGUAAUUUAAUUGUAAUUUAUAUAUGAGAAGGACAUUUACAUGAGGAUCACCCAUGU | 22.3 nM | 13.4 nM |  | 
GCGGAGUGAGGAUAUAGAACUUAAGGUACCAAUAAGGUACCCUAGAAGGCACAUGAGGAUCACCCAUGUACCGC | 24.3 nM | 24.4 nM |  | 
CUGGAUAGAGGAUAUUGUGCUGCUGACAUGAGGAUCACCCAUGUAUGUUAACUCGGCCGUCGAGAAGGCUAACAGG | 24.7 nM | 15.3 nM |  | 
AAUUAUAUGUAGAAGGUACAGACUUAUGAGUAGUAAGGAUAUACAAAAUUAUUAAUUCUCAAGUUACAUGAGGAUCACCCAUGU |  |  | 11.6 nM | 8.33 nM
AAGUGCUAAGGAUAUAUAUGGAUAUACAUUUAUGUAGAACUACAUGAGGAUCACCCAUGUAGAAGGUAGCAAUA | 25.3 nM | 42.3 nM |  | 
UCAUUGAUUGUGAGGAUAUCGAUGUGAUGGUUUGUCGAGAAGGCACAUGAGGAUCACCCAUGUGGGUGUGGGCU | 864 nM | 242 nM |  | 
GGGUACAUUGGAGGAUAUCAUGUAAAUACAUGAGGAUCACCCAUGUCGAUGGAGACAUCGGAGAUUGAGAAGGCCGAUGUACCG |  |  | 183 nM | 9.08 nM
GUGCAGGUAGGAUAUACGUGAGAGCCUUGUGGGCGUCUGGUACAUGAGGAUCACCCAUGUAGAAGGACCGGGCU | 21.3 nM | 77.5 nM |  | 
CCACGACAUGAGGAUCACCCAUGUCAGGAUAUCCCUCAUUGUAUGAAAAUACAAUGAGGGAGAAGGGACGUGAC | 33.8 nM | 31.6 nM |  | 
UGUGCGUAUGUGAGGAUAUGCUGGUCCUUGGAUCGGCAGAAGGCACAUGAGGAUCACCCAUGUGGUGUCGUACC | 161 nM | 40.4 nM |  | 
AGUGCGUAUGUGAGGAUAUGCUGGUCCUUGGAUCGGCAGAAGGCACAUGAGGAUCACCCAUGUGGUGUCGUACC | 244 nM | 34 nM |  | 
GUGUACGGAGGAUAUAUGUGGCGAGCAUACGCUCGAGCUUCACAUGAGGAUCACCCAUGUAGAAGGCUGUGCAC | 19 nM | 102 nM |  | 
AAAAAGGUAGGAUAUACGAAAAAAAAGGGUAAAAUAAAUAAACAUGAGGAUCACCCAUGUAGAAGGACCAAAAA | 25.3 nM | 64.4 nM |  | 
AAAUGCCUGUCGAUGCUCGACAUGAGGAUCACCCAUGUAUAGCAGGAUAUGCAGACCUGACUCGUGCAGAAGGGCUAUACCUAA | 12.6 nM | 64.3 nM |  | 

Sequence | apparent Kd [1] | apparent Kd [2] | apparent Kd [3] | apparent Kd [4]
GUCGGGUCUCACGCGUCGGUCCACAUGAGGAUCACCCAUGUCAAGGAUAUAGCGUCUUCCGGGCGUUAGAAGGUGACCAUUGGC | 34.6 nM | 48.1 nM |  | 
ACCCAUGUCCAAGGAUAUGUACUCACAUGAGGAUCACCCAUGUAAAAGGGAGCAGAAGGUGGUACAUGUUAGAGAAUAAUAAAC |  |  | 129 nM | 11.4 nM
GCGUUCAUGUAGAAGGUACCUACAACAAAUUAUAACCGCUAGACACAUGAGGAUCACCCAUGUUGUAAGGAUAUACAUGAACGC |  |  | 25.2 nM | 17.1 nM
CAGGUUAGAGGAUAUACGUAGGUACAGAUCUGUGUGUUCCUACAUGAGGAUCACCCAUGUAGAAGGCUAUCCUG | 69.8 nM | 208 nM |  | 
UCGGCGCGAGGAUAUGCGGUUCCUCCCUCGGGCCGGAGCGUACAUGAGGAUCACCCAUGUAGAAGGCGCGCCGC | 13.9 nM | 15.1 nM |  | 
AAGUGUAUAGGAUAUGCGUGGAAAAGGUGUAUUCACUAGCGACAUGAGGAUCACCCAUGUAGAAGGGUAUGUAA | 124 nM | 64 nM |  | 
AAAAAAAAAGUAUAGGAUAUCCGAGUGGUAACAUGAGGAUCACCCAUGUGAAGAAAGGAAGAUGAGGAGAAGGAUACAAAAAAAAA |  |  | 125 nM | 48.5 nM
UACGCGUAGGAGAAGGGCCCACUAUAGGGUAAGUGCUGUUCUCACAUGAGGAUCACCCAUGUGCGGCAGGAUAUCCACGCGUGC | 11.6 nM | 66.7 nM |  | 
UUUAUGUGAGGAUAUCAGUAGUAAAAAAAUAAAAUUACUACUGAGAAGGCACAUGAGGAUCACCCAUGUGCUUC | 19.5 nM | 15.1 nM |  | 
UGAUAGCACAGAGGAUAUGCGUAGUGUUAUCACUACAUGAGGAUCACCCAUGUAGAAGGCUGUGCUAUCUAAGUCGGAAACGAC | 6.33 nM | 7.44 nM |  | 
CGCUAAUAAAUAGUAAUAAUUGUACAGGAUAUGUUACAUGAGGAUCACCCAUGUAUUGGGUUUAAACAGAAGGGUAUAUUAGCG | 261 nM | 126 nM |  | 
UUAGCAUACCGAGGAUAUUCAUAUAAUAAAUAAACAUGAGGAUCACCCAUGUGGCGAAAGCCUAGGGAGAAGGCGGAAUGCUAU |  |  | 197 nM | 24.6 nM
UAAGUCGGAAGAUAAUAAUGAAUACAUGAGGAUCACCCAUGUAAGGAUAUGCAGUGGAAUACACUGCAGAAGGUACAUACCGAC | 16.1 nM | 21.4 nM |  | 
ACUUGCUUGCAGAAGGGUGACAUGAGGAUCACCCAUGUAGCGUGCCGGCGUAAAGUCAGCGCGCCACAGGAUAUGCAGGCCUCG |  |  | 65.8 nM | 44 nM
GUGGCUGUUAGGCUUGCGCCGGCGACAGAAGGCCAACAUGAGGAUCACCCAUGUACAAAGACCAUGGAGGAUAUGUUGCCAGUG |  |  | 41.8 nM | 8.95 nM
GUCACGAAUGUAGGAUAUCGAGUGGAAUACACUCGAGAAGGACAUGAGGAUCACCCAUGUCAAAUGAAAGAUAAUAAACGUGAC | 14.6 nM | 18.8 nM |  | 
UUGCGCUGUCGAGAGGAUAUGCGGUGUUGGACAUGAGGAUCACCCAUGUUUGCGAUAGCUUUACGGUAGAAGGCUCUUCAGCUGC |  |  | 63.9 nM | 35.9 nM
GAUAGACAUGAGGAUCACCCAUGUGAGGAUAUGCGUACGUUGUCCGUAGGCGACGUGCGCAGAAGGCGCGAGGU | 55.9 nM | 88.3 nM |  | 
GGAUAGGACAGAGGAUAUACGGAUAGGAUCUACUAUCUUUCUCAAAUAACAUGAGGAUCACCCAUGUAGAAGGCUGUCCUAUCG | 21.5 nM | 122 nM |  | 

Sequence | apparent Kd [1] | apparent Kd [2] | apparent Kd [3] | apparent Kd [4]
UGCCAGUUAGGAUAUGACUCGACAGACAUGAGGAUCACCCAUGUCCGAGUGUGUGUUUUUUCAGAAGGGACGGCCC | 25.1 nM | 30.4 nM |  | 
CAGCGCUGUUGAGAGGAUAUGCGGUGAUGGACAUGAGGAUCACCCAUGUUAGCGACAGCAUUACGGCAGAAGGCUUCACAGCUGC |  |  | 51.1 nM | 14.6 nM
GGAUGUAAGGAGAAGGGCUACUGGUUGAAACCUGCGGCCUCUGGAACAUGAGGAUCACCCAUGUAGCAGGAUAUCCUUGCGUGA | 129 nM | 46.3 nM |  | 
UCGGCGCGAGGAUAUGCGGCUGGUGCUUCGGGCUCUGGCGUACAUGAGGAUCACCCAUGUAGAAGGCGCGCCGC | 13.1 nM | 14.3 nM |  | 
GGUCGUCAAGUCAGGAUAUCGUAUAGUAGAUGUAACGAGAAGGGACAUGAGGAUCACCCAUGUCGUCUCAUCAG | 18.9 nM | 25.8 nM |  | 
CUGAGGUCAGGAUAUGCAUGGCGGGACUUGCGUCGUGGCGUGCAGAAGGGACAUGAGGAUCACCCAUGUGGAGU | 165 nM | 287 nM |  | 
GCGGUGAUCCUAGCUCACAUGAGGAUCACCCAUGUGCAGUUCAAGGAUAUACGUUGCCGCUCCGCGUAGAAGGUGAACUCGCUA | 43 nM | 44.1 nM |  | 
GGAAAUCAUGUAGGAUAUGCAUGGCGAAGCUACGCAGAAGGACAUGAGGAUCACCCAUGUGCUAGCUACCGAGUUCGGUGGCAA | 90.8 nM | 211 nM |  | 
GUCAAGCUAGGAUAUACAUGAGGAUCACCCAUGUUAUCCUCGUGGGCAGUUUCUUCAUGUAGAAGGAGCAAAGG | 38 nM | 16.6 nM |  | 
CUGUAGAUAUCAGGAUAUCUAUUUCCUACAUGAGGAUCACCCAUGUAGAUGAUCACCCAUGUAAAGGAGAAGGGAUAUCUAUAG |  |  | 342 nM | 180 nM
CUGUAGAGUUAGGAUAUCGGCGCGUGAGAAGUUUGAGAAGGGACCACAUGAGGAUCACCCAUGUGUCUUCACCU | 14.7 nM | 15.7 nM |  | 
GUCACGUCAGGAUAUCUGAUGUCUAACUUCGGUUAGACAUCAGAGAAGGGACAUGAGGAUCACCCAUGUGACAG | 140 nM | 275 nM |  | 
CGGGCGGGAGGAUAUGCGUGGUUUGUUCUCGUUUGGUGUCUACAUGAGGAUCACCCAUGUAGAAGGCUUGUUUG | 13.6 nM | 15.8 nM |  | 
CAGUCUACAGGAUAUACAUGAGGAUCACCCAUGUGUAUUCACUUUCAGUAAUCCAUAUGUAGAAGGGUAGACUG | 16.9 nM | 34.2 nM |  | 
AGUAACAGAGGAUAUACUAUUUUAUGUGUUUGUUGUUUUGAACAUGAGGAUCACCCAUGUAGAAGGCUGAAUAA | 23.9 nM | 24.9 nM |  | 
UAUUAAAACGAGAAGGGAGUACAUGAGGAUCACCCAUGUGCCUCAUAAUACUCAGGAUAUCGUGAUUGGGUCACCAGCUGGGUG | 509 nM | 29.3 nM |  | 
GCUGACGAUGUAGGAUAUCAGUAUAAUAAAUACUGAGAAGGACAUGAGGAUCACCCAUGUAAUAAACGUCAGCAGAGGAAACUC | 16.2 nM | 22.6 nM |  | 
ACAUGAGGAUCACCCAUGUUCGUUGAAGAAGGUACGUAUGGCUGUGGCAGGAAUAUAGUUAUAUGUAAGGAUAUUCUCAUAAUU |  |  | 13.1 nM | 7.11 nM
